Active and inactive are the calls of the source. No cut-off for these calls is given here.
Legend:
[1] = tested on: MDA-MB-231; assay: Antiproliferative activity against human MDA-MB-231 cells after 48 hrs by SRB assay; assay type: functional, cell-based; conditions: MDA-MB-231, 48 h
Outline: (§1)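 SRB assay: 5,000-10,000 cells/well plated, 24 h at 37 °C/5% CO2 before drug; seven concentrations from 100 μM down (two- to ten-fold serial dilutions, DMSO ≤0.1% final) for 48 h; TCA fixation (10% final, 60 min, 4 °C), 0.4% SRB in 1% acetic acid, solubilized in 10 mM Tris base, absorbance 515-564 nm; growth = (Ti−Tz)/(C−Tz)×100; IC50 from sigmoidal variable-slope fit; triplicates, ≥2 independent experiments.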

[2] = tested on: MCF7; assay: Antiproliferative activity against human MCF7 cells after 48 hrs by SRB assay; assay type: functional, cell-based; conditions: MCF7, 48 h; outline: as §1
[3] = tested on: MDA-MB-468; assay: Antiproliferative activity against human MDA-MB-468 cells after 48 hrs by SRB assay; assay type: functional, cell-based; conditions: MDA-MB-468, 48 h; outline: as §1
[4] = tested on: 184B5; assay: Antiproliferative activity against human 184B5 cells after 48 hrs by SRB assay; assay type: cell-based; conditions: 184B5, 48 h; outline: as §1
[5] = tested on: MCF7; assay: Anticlonogenic activity against human MCF7 cells at 0.39 to 1.5 uM after 12 hrs by crystal violet staining based assay; assay type: functional, cell-based
Outline: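 Clonogenic assay: 1000 cells/well seeded, treated after overnight attachment for 12 h, then medium replaced and cells grown until control colonies were large enough; colonies stained with crystal violet.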

Row | Compound | IC50 [1] [µM] | IC50 [2] [µM] | IC50 [3] [µM] | IC50 [4] [µM] | Activity [5]
1 | COc1ccc2nc3cc(Cl)ccc3c(NCCCN3C(=O)CCSC3c3c(Cl)cccc3Cl)c2c1 (configuration not stated) | 7.54 | 4.41 | 1.29 | 3.84 | 
2 | COc1ccc2nc3cc(Cl)ccc3c(NCCCN3C(=O)CCSC3c3ccc(F)cc3)c2c1 (configuration not stated) | 5.36 | 4.97 | 4.58 | 28.2 | 
3 | COc1ccc2nc3cc(Cl)ccc3c(NCCCN3C(=O)CCSC3c3ccc(Cl)cc3Cl)c2c1 (configuration not stated) | 3.07 | 1.85 | 3.72 | 4.28 | 
4 | COc1ccc2nc3cc(Cl)ccc3c(NCCCN3C(=O)CCSC3c3ccc(F)cc3F)c2c1 (configuration not stated) | 4.54 | 3.39 | 3.79 | 5.08 | 
5 | COc1ccc2nc3cc(Cl)ccc3c(NCCCN3C(=O)CCSC3c3ccc(N(c4ccccc4)c4ccccc4)cc3)c2c1 (configuration not stated) | 3.32 | 1.85 | 1.68 | 3.11 | 
6 | COc1ccc2nc3cc(Cl)ccc3c(NCCCN3C(=O)CCSC3c3ccc[nH]3)c2c1 (configuration not stated) | 4.56 | 1.66 | 4.87 | 12.9 | 
7 | COc1ccc2nc3cc(Cl)ccc3c(NCCCN3C(=O)CCSC3c3ccc([N+](=O)[O-])cc3)c2c1 (configuration not stated) | 4.68 | 7.04 | 9.41 | 19.5 | 
8 | CCN(CC)CCCC(C)Nc1ccnc2cc(Cl)ccc12 (configuration not stated) [CHLOROQUINE PHOSPHATE] | 22.5 | 38.4 | 28.6 | 76.1 | 
9 | COc1ccc2nc3cc(Cl)ccc3c(NCCCN3C(=O)CCSC3c3ccccc3[N+](=O)[O-])c2c1 (configuration not stated) | 0.77 | 0.99 | 1.21 | 1.83 | 
10 | COc1ccc2nc3cc(Cl)ccc3c(NCCCN3C(=O)CCSC3c3ccccc3Br)c2c1 (configuration not stated) | 40.1 | 39.3 | 38.6 | 15.6 | 
11 | COc1ccc2nc3cc(Cl)ccc3c(NCCCN3C(=O)CCSC3c3ccc(Cl)cc3)c2c1 (configuration not stated) | 3.53 | 3.4 | 4.43 | 5.02 | 
12 | COc1ccc2nc3cc(Cl)ccc3c(NCCCN3C(=O)CCSC3c3ccc(N(C)C)cc3)c2c1 (configuration not stated) | 2.63 | 3.09 | 3.56 | 13.2 | 
13 | COc1ccc2nc3cc(Cl)ccc3c(NCCCN3C(=O)CCSC3c3ccnc4ccccc34)c2c1 (configuration not stated) | 7.48 | 8.94 | 10.4 | 27.1 | 
14 | COc1ccc2nc3cc(Cl)ccc3c(NCCCN3C(=O)CCSC3c3ccccc3F)c2c1 (configuration not stated) | 4.11 | 2.29 | 2.68 | 35.6 | 
15 | COc1ccc2nc3cc(Cl)ccc3c(NCCCN3C(=O)CCSC3c3ccccc3)c2c1 (configuration not stated) | 4.07 | 4.79 | 4.72 | 9.32 | 
16 | COc1ccc2nc3cc(Cl)ccc3c(NCCCN3C(=O)CCSC3c3c(F)cccc3F)c2c1 (configuration not stated) | 4.41 | 3.81 | 3.2 | 29.3 | 
17 | COc1ccc2nc3cc(Cl)ccc3c(NCCCN3C(=O)CCSC3c3ccco3)c2c1 (configuration not stated) | 3.46 | 3.57 | 3.67 | 3.6 | 
18 | CCN(CC)CCCC(C)Nc1c2ccc(Cl)cc2nc2ccc(OC)cc12 (configuration not stated) [QUINACRINE] | 3.25 | 4.19 | 3.96 | 4.96 | Active
19 | COc1ccc2nc3cc(Cl)ccc3c(NCCCN3C(=O)CCSC3c3ccncc3)c2c1 (configuration not stated) | 10.8 | 16.2 | 21.6 | 14.6 | 
20 | COc1ccc2nc3cc(Cl)ccc3c(NCCCN3C(=O)CCSC3c3ccc(Br)cc3)c2c1 (configuration not stated) | 37.1 | 31.3 | 25.5 | 35.8 | 
21 | COc1ccc2nc3cc(Cl)ccc3c(NCCCN3C(=O)CCSC3C3CCCCC3)c2c1 (configuration not stated) | 5.85 | 5.05 | 5.25 | 7.71 | 
22 | COc1ccc2nc3cc(Cl)ccc3c(NCCCN3C(=O)CCSC3c3c(F)cccc3Cl)c2c1 (configuration not stated) | 3.44 | 4.31 | 5.19 | 3.1 | 
23 | COc1ccc2nc3cc(Cl)ccc3c(NCCCN3C(=O)CCSC3c3ccc(C)cc3)c2c1 (configuration not stated) | 4.87 | 5.52 | 6.97 | 5.66 | 
24 | COc1ccc2nc3cc(Cl)ccc3c(NCCCN3C(=O)CCSC3c3ccccc3Cl)c2c1 (configuration not stated) | 10.8 | 15.3 | 19.9 | 69.6 | 

Reference: ChEMBL document CHEMBL4138245, “Design and synthesis of novel quinacrine-[1,3]-thiazinan-4-one hybrids for their anti-breast cancer activity” (Eur J Med Chem, 2018)
